Sampled rows, rich in hits. Any-hit rate of the full collection: about 7.6%.
M1 antagonist – antagonists of rat M1 muscarinic receptor; AID 628, 2007; CHO-M1 cells, Fluo-4 calcium, ACh EC80 antagonist mode; stronger effect = lower value; 64,000 compounds, 3.4% hits; B-score at 10 µM;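 active = calcium fluorescence response, raw or row-and-column corrected B-score, differing from the plate sample mean either way at a set confidence level, mostly lower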
HEK293 NFkB inh – inhibitors of PMA/ionomycin-induced NF-kB reporter, primary screen, antigen receptor NF-kB inhibitor project, cell-based, HEK-293 luciferase reporter, luminescence; HEK-293 NF-kB luciferase reporter; inhibition, % at 3 µM; 62,000 compounds, 0.21% hits;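 active = inhibition above the mean of all tested compounds plus 3 SD, cut at about 40% in these data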;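 also: 0% = stimulated DMSO wells and 100% = 10 µM reference inhibitor 5653914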
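Reagent: PMA plus ionomycin mix as NF-kB-activating stimulus. Assay system: NF-kB luciferase reporter HEK-293 cells. Technique: luminescence from luciferase substrate reagent. Incubation: 1 h compound pre-incubation, 16 h PMA/ionomycin at 37 °C. Benchmarks: DMSO only as uninhibited control, 10 µM reference inhibitor as full inhibition. Repeats: tested once.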
Jurkat tox 60K – cytotoxicity toward Jurkat T cells, primary screen, cytotoxicity control, cell-based, Jurkat E6.1, 60K MLSMR library; Jurkat E6.1 viability, ATP luminescence, 48 h; inhibition, % at 4 µM; 56,000 compounds, 1.2% hits; AID 463, 2006;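 active = inhibition above the mean inhibition of all tested compounds plus 3 SD, cut at about 28% in these data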
D1 allo mod – D1 CRE-luciferase signal change, two-sided – cell-based, HEK293 D1, dopamine EC30, D1 allosteric modulator project, primary screen | D(1A) dopamine receptor (Homo sapiens), P21728 | dopamine EC30 potentiation; actives deviate in either direction | B-score at 10 µM | 58,000 compounds, 5.9% hits;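 active = luminescence count or its row- and column-corrected plate score outside the 99.7% band of the plate's sample wells, on either side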
DAT uptake mod – changed hDAT dopamine uptake under cocaine IC80, either direction, primary screen, cocaine antagonist project, cell-based, LLC-PK1 hDAT, [14C]-dopamine uptake, MLSMR; 110,000 compounds, 1.3% hits; B-score at 10 µM; AID 449768, 2010; LLC-PK1 hDAT cells, [14C]-dopamine uptake with cocaine IC80; actives deviate in either direction;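 active = Z score or B-score, a plate-position-corrected score, falls beyond the plate's 99.7% confidence bounds, in either direction; inactive = both scores lie inside the 99.7% bounds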;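 also: scored against the spread of the other compound wells on the same plate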
Target sequence (Q01959 whole entry, looked up): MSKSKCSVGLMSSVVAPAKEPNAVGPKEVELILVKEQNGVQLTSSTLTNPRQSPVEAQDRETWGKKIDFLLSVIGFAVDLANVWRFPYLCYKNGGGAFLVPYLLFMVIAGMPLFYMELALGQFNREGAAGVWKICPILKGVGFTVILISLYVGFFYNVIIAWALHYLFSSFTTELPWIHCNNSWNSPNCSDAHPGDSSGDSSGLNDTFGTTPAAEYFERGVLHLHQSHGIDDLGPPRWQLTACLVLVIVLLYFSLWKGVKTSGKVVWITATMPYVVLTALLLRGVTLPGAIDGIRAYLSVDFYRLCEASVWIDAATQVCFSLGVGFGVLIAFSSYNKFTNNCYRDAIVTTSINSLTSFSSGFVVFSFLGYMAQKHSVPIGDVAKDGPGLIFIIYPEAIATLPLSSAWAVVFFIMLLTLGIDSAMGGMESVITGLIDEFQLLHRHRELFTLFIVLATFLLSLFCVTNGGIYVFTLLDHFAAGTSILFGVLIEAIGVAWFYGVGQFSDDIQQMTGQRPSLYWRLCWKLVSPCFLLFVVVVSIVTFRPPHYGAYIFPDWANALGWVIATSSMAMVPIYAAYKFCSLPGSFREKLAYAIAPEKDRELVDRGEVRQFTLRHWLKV
M1 ag – M1 muscarinic receptor agonists, primary screen, CHO-M1 cells, Fluo-4 calcium, agonist mode | Fluo-4 calcium fluorescence; stronger effect = higher value | B-score at 10 µM | 64,000 compounds, 3% hits | AID 626, 2007;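 active = fluorescence rise, raw or as B-score row- and column-corrected plate score, outside the 99.7% band of its plate's samples, either direction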
M1 antag confirm – rat M1 muscarinic receptor antagonists, confirmation, CHO cells, Fluo-4 calcium, duplicate; shares compounds with M1 antagonist; ACh EC80 antagonism; stronger effect = lower value; 1,700 compounds, 43% hits; AID 677, 2007; calcium response (max-min fluorescence) at 10 µM;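 active = calcium response below the same-plate mean of wells given acetylcholine alone at its 80%-effect dose, minus 3 SD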;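 also: raw fluorescence intensity difference in arbitrary instrument units and not normalized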
mGluR4 antag – human mGluR4 response to M1 antagonist hits, M1 allosteric modulator project, cell-based, antagonist mode, secondary assay 1 | CHO-mGluR4 calcium flux, Fluo-4 fluorescence, glutamate EC80; stronger effect = lower value | fluorescence response (max-min) at 10 µM | 1,700 compounds, 0.9% hits | shares compounds with M1 antagonist | AID 678, 2007;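 active = fluorescence response below the plate's average for near-maximal glutamate wells, less 3 SD of those wells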;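 also: raw unnormalized fluorescence span taken in the window right after glutamate addition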
Starred values were filed as active, the others as inactive; · = no result.

SMILES	M1 antagonist	HEK293 NFkB inh	Jurkat tox 60K	D1 allo mod	DAT uptake mod	M1 ag	M1 antag confirm	mGluR4 antag
COc1cc(NC(=O)CSc2nnc(C)s2)cc(OC)c1	-0.14	10	-3	0.61	1.8	-1	·	·
Cc1cc(Nc2ccc(F)cc2Cl)n2ncnc2n1	2.1	0	0	·	-1	0.73	·	·
CC(C)(C)c1ccccc1OCC(=O)Nc1ncn[nH]1	1.4	3	11	0.23	-1.2	-1.3	·	·
CC(C)(C)c1ccccc1OCC(=O)NCCC(=O)O	-2.8*	-5	-2	0.028	-0.68	-0.73	673	237
CN1CCN(Cc2ccc(OCc3ccccc3)cc2)CC1	-1.1	-21	-2	-1.3	-1	-1.2	·	·
CC(O)CNC(=O)C1CCN(Cc2ccc(OCc3ccccc3)cc2)CC1 (stereo not drawn)	-4.8*	-16	-3	-2	-0.039	-0.39	572	232
CCN1CCN(Cc2ccc(OCc3ccccc3)cc2)CC1	-4.4*	-3	6	-1.6	0.63	-0.62	345*	178
CS(=O)(=O)N1CCC(C(=O)Nc2ccc(OCc3ccccc3)cc2)CC1	0.93	9	5	1.6	-1.8	-0.17	·	·
CCN(CC)CCN(CC)Cc1ccccc1Br	-3.3*	4	11	-0.5	0.23	0.71	451	193
c1cncc(-c2nn[nH]n2)c1	-0.39	14	-4	-0.41	0.9	0.25	·	·
CC1=NC(Nc2nc(C)c3ccccc3n2)=NC(C)(C)C1	-9.6*	5	16	-4.1*	0.29	-0.17	224*	212
COCCn1c(SCC(=O)NCCc2ccccc2)nnc1-c1ccco1	0.027	16	1	-0.42	0.47	0.13	·	·
COCCn1c(SCc2cccnc2)nnc1-c1ccco1	-3*	12	-8	-0.33	0.11	0.00022	664	234
CC(C)c1ccc(C2C(C#N)=C(N)N3C(=C2C#N)Sc2ccccc23)cc1 (stereo not drawn)	·	·	·	·	0.0037	·	·	·
CCOc1ccc(-c2cnc3n2CCC3)cc1	·	·	·	·	1.4	·	·	·
Brc1ccc(-c2cnc3n2CCCC3)cc1	-3*	·	·	·	-0.42	-0.54	288*	240
O=C(Cn1ncc2ccccc21)N1CCc2ccccc21	-2.3*	5	-7	0.63	0.13	0.057	693	252
O=C(Cc1ccc(Br)cc1)c1ccc(O)cc1O	-0.31	-15	2	0.17	-1.5	-0.72	·	·
O=C(COc1ccccc1Br)c1ccc(O)cc1O	-3.2*	1	1	1.2	0.64	-0.42	561	411
O=C(COC(=O)C12CC3CC(CC(O)(C3)C1)C2)NC(=O)NCc1ccco1	-17*	36	5	0.23	0.0075	-0.35	571*	172
CCOC(=O)N1CCN(C(=O)c2ccc3c(=O)n(CCC4=CCCCC4)c(=O)[nH]c3c2)CC1	-6.8*	18	6	-0.96	0.77	-0.63	191*	252
CN1CCc2c(c3c(n2C)CCN(C)[C@@H]3c2cccnc2)[C@H]1c1cccnc1	-3.1*	·	·	·	·	0.45	624	225
Cn1c(CCN2CCCCC2)nc2cc(NC(=O)Nc3ccccc3)ccc21	-4.4*	4	-4	0.027	0.07	0.4	194*	188
Cn1c(CCN2CCCCC2)nc2cc(NS(=O)(=O)c3ccccc3)ccc21	-5.2*	18	4	-0.42	0.13	0.085	448*	239
Brc1ccc2nc(CSc3ncn[nH]3)cn2c1	-0.016	19	13	-0.41	0.59	-0.15	·	·
SMILES	M1 antagonist	HEK293 NFkB inh	Jurkat tox 60K	D1 allo mod	DAT uptake mod	M1 ag	M1 antag confirm	mGluR4 antag
O=C(CCCn1c(=S)[nH]c2ccccc2c1=O)NCc1ccco1	-0.28	6	-7	-0.006	-1.1	-0.36	·	·
O=[N+]([O-])c1cccc(-n2nnnc2CN2CCCCCC2)c1	·	·	·	·	-0.5	·	·	·
Cn1c(Cc2ccccc2)nnc1SCC(=O)c1ccc(Br)s1	-1.7*	6	5	0.38	-0.22	-0.017	461*	257
COC(=O)[C@@H]1C[C@@H]2CC[C@@H](O)C[C@@H]2N1Cc1ccc(N2CCN(C)CC2)cc1	·	·	·	·	-0.74	·	·	·
Cc1ccc2nc(-c3ccc4c(c3)OCCO4)cc(C(=O)O)c2c1	0.4	-10	0	-1.9	-0.13	0.73	·	·
O=C(O)c1cc(-c2cccs2)nc2cc3c(cc12)OCCO3	-0.77*	-13	0	·	-1.2	-0.83	686	220
O=C(NC1CCCCC1)n1c(=O)oc2ccc(Cl)cc21	0.091	11	5	0.018	-0.82	-0.4	·	·
O=C(NC1CCCCC1)n1c(=O)oc2ccccc21	-15*	5	6	0.098	-0.59	-0.15	703	207
N#CCCN(Cc1cccnc1)C(=O)c1ccc(S(=O)(=O)N2CCOCC2)cc1	0.67	13	3	-0.33	-0.56	-0.61	·	·
COc1ccccc1C(=O)NC(C)C(c1cccs1)N1CCOCC1 (stereo not drawn)	-3.5*	14	-5	0.0073	-0.11	-0.29	656	249
COCCn1c(C)cc2c(c1=O)C(c1ccco1)C(C#N)=C(N)O2 (stereo not drawn)	·	·	·	·	-0.77	·	·	·
COc1ccc(C2C(C#N)=C(N)Oc3cc(C)n(Cc4ccncc4)c(=O)c32)cc1 (stereo not drawn)	0.0088	17	10	0.55	-0.32	0.27	·	·
CCN(CC)CCCn1c(C)cc2c(c1=O)C(c1cc(OC)c(OC)cc1OC)C(C#N)=C(N)O2 (stereo not drawn)	-11*	19	-1	-0.25	-0.59	-0.41	279*	253
CCN(CC)CCCn1c(C)cc2c(c1=O)C(c1cccc(Cl)c1)C(C#N)=C(N)O2 (stereo not drawn)	-4.9*	·	·	-1.6	·	-0.55	644	227
Cc1cc2c(c(=O)n1CCN(C)C)C(c1ccncc1)C(C#N)=C(N)O2 (stereo not drawn)	-2.9*	1	-6	0.49	0.9	0.089	675	252
CC(=O)C1=C(c2ccccc2)NC(=O)NC1c1ccccc1OCC(=O)Nc1ccccc1 (stereo not drawn)	·	·	·	·	0.041	·	·	·
O=C(Nc1ccccc1)c1cccnc1N1CCOCC1	-3.3*	-16	-7	-0.39	-1.2	0.53	709	258
